The list is not random: actives were taken first. Their share in the collection is about 9.6%.
MT stabilize HCS: microtubule stabilization, imaging screen; HeLa tubulin immunostaining HCS, 24 h; share of cells brighter than vehicle mean+2SD; % tubulin-high responders, % at 10 µM; 200,000 tested, 0.83% active;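 active = plate Z-score above 3 for both tubulin-high and condensed-nucleus cell shares, with cell loss under 80%, at 10 µM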;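 note: anti alpha tubulin signal scored within the nucleus-defined area of each cell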
BaF3 parental: counter-screen for JAK2V617F inhibitors: parental Ba/F3 viability inhibitors; CellTiter-Glo ATP luminescence; inhibition, % at 5.6 µM; 220,000 tested, 1.1% active;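 active = inhibition above a per-campaign cutoff, the mean inhibition of all tested compounds plus 3 SD, cut at about 27% in these data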
b-catenin transl: alters nuclear translocation of beta-catenin in HeLa cells | immunofluorescence imaging | nuclear translocation activity, % at 5 µM | 190,000 tested, 0.3% active;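 active = nuclear translocation activity above 50% at 5 µM, with a well cell count of 50 or more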;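 note: per-cell ratio of nuclear to cytoplasmic median beta-catenin stain intensity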
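Test system: HeLa cells, endogenous beta-catenin; Compound: single 5 µM dose plus 0.02–20 µM confirmation series; Times: compound exposure 24 h at 37°C; Signal: fluorescence imaging of beta-catenin antibody stain plus DAPI; Read-out: % activation, nuclear-to-cytoplasmic median beta-catenin signal ratio per cell.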
APP 5UTR inh: APP translation inhibition. inhibition, % at 2 µM. SH-SY5Y APP 5'UTR-luciferase reporter, luminescence. 190,000 tested, 0.82% active;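 active = inhibition above a set limit, derived from the sample mean plus 3 SD, cut at about 45% in these data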
Ba/F3 V617F tox: loss of viability in JAK2V617F-driven Ba/F3 cells; Ba/F3 EpoR-JAK2V617F viability, ATP luminescence; 220,000 tested, 1.1% active; AID 1446; inhibition, % at 5.6 µM;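 active = inhibition above the campaign mean plus 3 SD over all tested compounds, cut at about 24% in these data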;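 note: cytokine-independent growth of Ba/F3 cells driven by EpoR plus mutant JAK2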
L major viab: reduces viability of Leishmania major promastigotes; resazurin fluorescence viability; inhibition, % at 10 µM; 200,000 tested, 9% active; AID 1063; in the data active = inhibition above about 50%;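 note: promastigotes grown with compound for 44 hours at 28 °C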
A number is an active result; 0 = inactive; - = no result shown.

SMILES	MT stabilize HCS	BaF3 parental	b-catenin transl	APP 5UTR inh	Ba/F3 V617F tox	L major viab
CCCCN(C)C(=O)c1cc2c(s1)-c1ccccc1S(=O)(=O)C2	-	0	0	-	0	-
CCN(CC)S(=O)(=O)c1cc(NC(=O)Cn2ncc(Cl)c(Cl)c2=O)ccc1C	-	0	0	-	0	-
COc1cccc(CN(C)CC(=O)Nc2ccccc2C(C)C)c1	0	0	0	0	0	0
Clc1ccc(OCCCN2CCCCC2)c(Br)c1	0	0	0	0	0	99.1
O=S1(=O)Nc2c(ccc3cccnc23)-c2ccccc21	0	0	0	60	0	99
COC(=O)CCC(=O)N1CCc2cc(S(=O)(=O)N3CCN(c4ccccc4Cl)CC3)ccc21	0	0	0	0	0	0
O=C(O)/C=C\C(=O)Nc1ccccc1C#Cc1ccccc1	0	0	0	0	0	0
CCN(CC)S(=O)(=O)c1cccc(NC(=O)c2ccccc2Br)c1	0	0	0	0	0	0
Cc1ccc(CNC(=O)CNS(=O)(=O)c2ccc3nc(C)sc3c2)cc1	0	0	0	0	0	0
O=C(NC(=S)Nc1ccc(N2CCOCC2)c(Cl)c1)C(c1ccccc1)c1ccccc1	0	0	0	0	0	0
CCN1CCN(CCCNC(=O)c2cc3cc4ccc(OC)cc4nc3o2)CC1	0	0	0	0	0	100
O=C(N/N=C/c1ccc2cccnc2c1)c1nc2ccccc2c(=O)[nH]1	-	0	0	-	0	-
O=C(CCn1nc(-c2ccc(Cl)cc2)c2ccccc2c1=O)Nc1cccnc1	0	0	0	0	0	62
COc1ccc(O)c(C(=O)CC(=O)c2ccccc2C)c1	0	0	0	0	0	92
COc1ccc(Cc2n[nH]c(=S)n2Cc2ccccc2)cc1Cl	0	0	0	0	0	97.4
Cc1cccc(OCC(=O)NCC(=O)N/N=C/c2cccnc2)c1	-	0	0	-	0	-
CC(C)=CCN1CCN(CCC2=C(C)CCCC2(C)C)CC1CCO (centres undefined)	0	0	0	0	0	80
CC1(C)CC(=O)C(=Cc2cn(CCC#N)nc2-c2ccc(Cl)cc2)C(=O)C1	0	0	0	0	0	0
COc1ccccc1NC(=O)N1CCC(c2nnc(SCC(N)=O)n2C)CC1	0	0	0	0	0	0
O=C(Nc1nc2ccccc2n1CCOc1ccccc1)c1ccco1	0	0	0	0	0	62.0
Cc1cccc(C(=O)Nc2nnc(-c3cccnc3)o2)c1	0	0	0	0	0	65
O=C(OCc1ccccc1)N1CCCC1/C=C/CN1CCOCC1 (centres undefined)	0	0	0	63.0	0	81.9
Cc1ccc(NC(CC(=O)c2ccccc2)c2ccc(F)cc2)cc1 (centres undefined)	0	0	0	0	0	0
CC1(C)CC(NNCCC#N)=CC(=[N+]2CCCC2)C1	0	0	0	0	0	0
CCC1(C)Cc2nc3[nH]c(=S)n(-c4ccccc4)c(=O)c3cc2CO1 (centres undefined)	0	0	0	0	0	56
SMILES	MT stabilize HCS	BaF3 parental	b-catenin transl	APP 5UTR inh	Ba/F3 V617F tox	L major viab
OCCC1CN(C2CCN(c3ccccc3)CC2)CCN1Cc1ccc(F)c(F)c1 (centres undefined)	0	0	0	0	0	93
CN(C)CCC(=O)c1ccc(F)cc1	-	0	0	-	0	-
COc1ccc(-c2csc(NC(=O)CSc3nc(SC)ns3)n2)cc1	0	0	0	0	0	51.7
CCOc1ccc(OCC)c(-c2c(=O)n(OCc3ccccc3Br)c3ccccc3[n+]2[O-])c1	0	0	0	0	0	71
Cc1cccc2cc(C(c3nnnn3Cc3ccccc3)N3CCN(C)CC3)c(=O)[nH]c12 (centres undefined)	0	0	0	0	0	0
Cc1ccc(C(=O)N2CCN(C(=O)c3ccco3)CC2)cc1NC(=O)c1ccco1	0	0	0	0	0	0
CO/N=C(/C)CCS(=O)(=O)c1ccccc1	0	0	0	0	0	0
CSc1ccc(/C=N/NC(=O)c2sccc2C)cc1	0	0	0	0	0	0
CCOC(=O)c1nc(Nc2ccc(C(=O)O)cc2)c2ccccc2n1	0	0	0	0	0	0
Cc1ccc(S(=O)(=O)N(C)C)cc1NS(=O)(=O)c1ccc(Cl)s1	0	0	0	0	0	68.7

Screens deposited in PubChem BioAssay by several laboratories.
